Source: ChEMBL document CHEMBL1142960, “Synthesis and structure-activity relationships for 2,4-dinitrobenzamide-5-mustards as prodrugs for the Escherichia coli nfsB nitroreductase in gene therapy” (J Med Chem, 2007)
pIC50: −log10 of the molar value. In brackets after ≈: the same amount, converted by molar mass.

Test system: not listed separately
Experiment: Partition coefficient at pH 7.4 by shake-flask method
Format: physicochemical
Conditions: octanol/water
Outline: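 Octanol-water partition coefficient by shake-flask at pH 7.4, reported with SEM.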

SMILES | logD
CS(=O)(=O)OCCN(CCI)c1cc(C(N)=O)c([N+](=O)[O-])cc1[N+](=O)[O-] | 0.74
O=C(NCCCO)c1cc(N(CCBr)CCBr)c([N+](=O)[O-])cc1[N+](=O)[O-] | 1.81

Test system: V79
Experiment: Antiproliferative activity against chinese hamster wild-type V79 NTR-ve cells after 18 hrs
Format: functional, cell-based
Conditions: Cricetulus griseus, V79, 18 h

SMILES | pIC50
CS(=O)(=O)OCCN(CCI)c1cc(C(N)=O)c([N+](=O)[O-])cc1[N+](=O)[O-] | 4.00
O=C(NCCCO)c1cc(N(CCBr)CCBr)c([N+](=O)[O-])cc1[N+](=O)[O-] | 4.43

Test system: V79
Experiment: Antiproliferative activity against chinese hamster V79 NTRpuro cells after 18 hrs
Format: functional, cell-based
Conditions: Cricetulus griseus, V79, 18 h

SMILES | pIC50
CS(=O)(=O)OCCN(CCI)c1cc(C(N)=O)c([N+](=O)[O-])cc1[N+](=O)[O-] | 6.54
O=C(NCCCO)c1cc(N(CCBr)CCBr)c([N+](=O)[O-])cc1[N+](=O)[O-] | 6.55

Test system: V79
Experiment: Selectivity ratio of IC50 for V79 NTR-ve cells to IC50 for V79 NTRpuro cells
Format: functional, Cricetulus griseus
Conditions: not given

SMILES | Ratio IC50
CS(=O)(=O)OCCN(CCI)c1cc(C(N)=O)c([N+](=O)[O-])cc1[N+](=O)[O-] | 311
O=C(NCCCO)c1cc(N(CCBr)CCBr)c([N+](=O)[O-])cc1[N+](=O)[O-] | 135

Test system: EMT6
Experiment: Antiproliferative activity against mouse wild type EMT6 NTR-ve cells after 18 hrs
Format: functional, cell-based
Conditions: EMT6, 18 h

SMILES | pIC50
CS(=O)(=O)OCCN(CCI)c1cc(C(N)=O)c([N+](=O)[O-])cc1[N+](=O)[O-] | 4.10
O=C(NCCCO)c1cc(N(CCBr)CCBr)c([N+](=O)[O-])cc1[N+](=O)[O-] | 4.18

Test system: EMT6
Experiment: Antiproliferative activity against mouse EMT6 NTRpuro cells after 18 hrs
Format: functional, cell-based
Conditions: EMT6, 18 h

SMILES | pIC50
CS(=O)(=O)OCCN(CCI)c1cc(C(N)=O)c([N+](=O)[O-])cc1[N+](=O)[O-] | 6.77
O=C(NCCCO)c1cc(N(CCBr)CCBr)c([N+](=O)[O-])cc1[N+](=O)[O-] | 7.30

Test system: EMT6
Experiment: Selectivity ratio of IC50 for EMT6 NTR-ve cells to IC50 forEMT6 NTRpuro cells
Format: functional, Mus musculus
Conditions: not given

SMILES | Ratio IC50
CS(=O)(=O)OCCN(CCI)c1cc(C(N)=O)c([N+](=O)[O-])cc1[N+](=O)[O-] | 529
O=C(NCCCO)c1cc(N(CCBr)CCBr)c([N+](=O)[O-])cc1[N+](=O)[O-] | 1670

Test system: WiDr
Experiment: Antiproliferative activity against human wild type WiDr NTR-ve cells after 18 hrs
Format: functional, cell-based
Conditions: not given

SMILES | pIC50
CS(=O)(=O)OCCN(CCI)c1cc(C(N)=O)c([N+](=O)[O-])cc1[N+](=O)[O-] | 4.15
O=C(NCCCO)c1cc(N(CCBr)CCBr)c([N+](=O)[O-])cc1[N+](=O)[O-] | 4.25

Test system: WiDr
Experiment: Antiproliferative activity against human WiDr NTRneo cells after 18 hrs
Format: functional, cell-based
Conditions: not given

SMILES | pIC50
CS(=O)(=O)OCCN(CCI)c1cc(C(N)=O)c([N+](=O)[O-])cc1[N+](=O)[O-] | 6.39
O=C(NCCCO)c1cc(N(CCBr)CCBr)c([N+](=O)[O-])cc1[N+](=O)[O-] | 6.60

Test system: WiDr
Experiment: Selectivity ratio of IC50 for WiDr NTR-ve cells to IC50 for WiDr NTRneo cells
Format: functional, Homo sapiens
Conditions: not given

SMILES | Ratio IC50
CS(=O)(=O)OCCN(CCI)c1cc(C(N)=O)c([N+](=O)[O-])cc1[N+](=O)[O-] | 172
O=C(NCCCO)c1cc(N(CCBr)CCBr)c([N+](=O)[O-])cc1[N+](=O)[O-] | 224

Test system: not listed separately
Experiment: Antiproliferative activity against human wild type Skov3 NTR-ve cells after 18 hrs
Format: functional, cell-based
Conditions: not given

SMILES | pIC50
CS(=O)(=O)OCCN(CCI)c1cc(C(N)=O)c([N+](=O)[O-])cc1[N+](=O)[O-] | 4.01
O=C(NCCCO)c1cc(N(CCBr)CCBr)c([N+](=O)[O-])cc1[N+](=O)[O-] | 4.14

Test system: V79
Experiment: Clonogenic survival of V79 NTRoua cells after 5 hrs by MCL assay
Format: functional, Cricetulus griseus
Conditions: not given

SMILES | Activity [µM]
CS(=O)(=O)OCCN(CCI)c1cc(C(N)=O)c([N+](=O)[O-])cc1[N+](=O)[O-] | >200
O=C(NCCCO)c1cc(N(CCBr)CCBr)c([N+](=O)[O-])cc1[N+](=O)[O-] | 100

Test system: not listed separately
Experiment: Antiproliferative activity against human Skov3 NTRneo cells after 18 hrs
Format: functional, cell-based
Conditions: SK-OV-3, 18 h

SMILES | pIC50
CS(=O)(=O)OCCN(CCI)c1cc(C(N)=O)c([N+](=O)[O-])cc1[N+](=O)[O-] | 6.51
O=C(NCCCO)c1cc(N(CCBr)CCBr)c([N+](=O)[O-])cc1[N+](=O)[O-] | 6.64

Test system: not listed separately
Experiment: Selectivity ratio of IC50 for Skov3 NTR-ve cells to IC50 for Skov3 NTRneo cells
Format: functional, Homo sapiens
Conditions: not given

SMILES | Ratio IC50
CS(=O)(=O)OCCN(CCI)c1cc(C(N)=O)c([N+](=O)[O-])cc1[N+](=O)[O-] | 328
O=C(NCCCO)c1cc(N(CCBr)CCBr)c([N+](=O)[O-])cc1[N+](=O)[O-] | 309

Test system: V79
Experiment: Clonogenic survival of 3% V79 NTRpuro cells in co-cultures with 97% V79 NTRoua after 5 hrs by MCL assay
Format: functional, Cricetulus griseus
Conditions: not given
Outline: (§1)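 Multicellular layer cocultures of 3% V79-NTRpuro activators and 97% V79oua NTR-ve targets (ouabain-resistant), exposed to prodrug for 5 h. MCLs were then trypsin-dissociated and plated in ouabain or puromycin selective media for clonogenic survival. C10 (10% survival) interpolated for activators and targets; AC/TC ratio derived. Mean with SEM or range over independent experiments.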

SMILES | Activity [µM]
CS(=O)(=O)OCCN(CCI)c1cc(C(N)=O)c([N+](=O)[O-])cc1[N+](=O)[O-] | 4.2
O=C(NCCCO)c1cc(N(CCBr)CCBr)c([N+](=O)[O-])cc1[N+](=O)[O-] | 3

Test system: V79
Experiment: Clonogenic survival of 97% V79 NTRoua cells in co-cultures with 3% V79 NTRpuro cells after 5 hrs by MCL assay
Format: functional, Cricetulus griseus
Conditions: not given
Outline: as §1

SMILES | Activity [µM]
CS(=O)(=O)OCCN(CCI)c1cc(C(N)=O)c([N+](=O)[O-])cc1[N+](=O)[O-] | 12
O=C(NCCCO)c1cc(N(CCBr)CCBr)c([N+](=O)[O-])cc1[N+](=O)[O-] | 7

Test system: not listed separately
Experiment: Toxicity in ip dosed CD1 nude mouse in DMSO/PEG
Format: organism-based
Conditions: in vivo
Outline: (§2)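 Maximum tolerated dose (MTD) determined in CD-1 nude mice after a single i.p. injection of prodrug, given in the vehicle named in each line.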

SMILES | MTD [µmol/kg]
O=C(NCCCO)c1cc(N(CCBr)CCBr)c([N+](=O)[O-])cc1[N+](=O)[O-] | 562

Test system: not listed separately
Experiment: Toxicity in ip dosed CD1 nude mouse in DMSO
Format: organism-based
Conditions: in vivo
Outline: as §2

SMILES | MTD [µmol/kg]
CS(=O)(=O)OCCN(CCI)c1cc(C(N)=O)c([N+](=O)[O-])cc1[N+](=O)[O-] | 1330
O=C(NCCCO)c1cc(N(CCBr)CCBr)c([N+](=O)[O-])cc1[N+](=O)[O-] | 1780

Test system: V79
Experiment: Clonogenic survival ratio of 3% V79 NTRpuro cells to 97% V79 NTRoua cells in co-culture
Format: functional, Cricetulus griseus
Conditions: not given
Outline: as §1

SMILES | Ratio
CS(=O)(=O)OCCN(CCI)c1cc(C(N)=O)c([N+](=O)[O-])cc1[N+](=O)[O-] | 0.35

Test system: EMT6
Experiment: Antitumor activity against mixed mouse EMT6/EMT6 NTRpuro cells injected in CD1 nude mouse assessed as cell kill at 562 umol/kg, ip in DMSO/PEG after 18 hrs
Format: functional
Conditions: not given

SMILES | LCK
O=C(NCCCO)c1cc(N(CCBr)CCBr)c([N+](=O)[O-])cc1[N+](=O)[O-] | >3.44

Test system: WiDr
Experiment: Antitumor activity against mixed human 10% WiDr NTRneo/ 90% WiDr tumor cells injected in CD1 nude mouse assessed as growth delay at 1780 umol/kg, ip in DMSO
Format: functional
Conditions: not given
Outline: (§3)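 WiDr-NTRneo tumours (100% NTR+ve, or 1:9 NTR+ve:NTR-ve mixtures) in CD-1 nude mice, given a single i.p. dose at MTD. Read-out is median growth delay to 15 mm mean diameter, plus tumours not palpable 100 days after treatment. Aziridine given at 200 µmol/kg as positive control in every experiment.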

SMILES | Activity [days]
O=C(NCCCO)c1cc(N(CCBr)CCBr)c([N+](=O)[O-])cc1[N+](=O)[O-] | 7

Test system: WiDr
Experiment: Antitumor activity against mixed human 10% WiDr NTRneo/ 90% WiDr tumor cells injected in CD1 nude mouse assessed as growth delay at 1330 umol/kg, ip in DMSO
Format: functional
Conditions: not given
Outline: as §3

SMILES | Activity [days]
CS(=O)(=O)OCCN(CCI)c1cc(C(N)=O)c([N+](=O)[O-])cc1[N+](=O)[O-] | 15

Test system: not listed separately
Experiment: Solubility in alpha MEM
Format: physicochemical
Conditions: not given
Outline: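 Solubility (mM) in α-MEM with 5% fetal calf serum at ambient temperature, measured by HPLC.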

SMILES | solubility [µM]
CS(=O)(=O)OCCN(CCI)c1cc(C(N)=O)c([N+](=O)[O-])cc1[N+](=O)[O-] | 200 (≈ 100 µg/mL)
O=C(NCCCO)c1cc(N(CCBr)CCBr)c([N+](=O)[O-])cc1[N+](=O)[O-] | 170 (≈ 84.7 µg/mL)

Test system: not listed separately
Experiment: Stability in alpha MEM at 37 degC after 24 hrs
Format: physicochemical
Conditions: read-out: Stability
Outline: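 Percent parent compound remaining, by HPLC, after holding in α-MEM with 5% fetal calf serum at 37 °C for 24 h.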

SMILES | remaining at 24 h [%]
CS(=O)(=O)OCCN(CCI)c1cc(C(N)=O)c([N+](=O)[O-])cc1[N+](=O)[O-] | 72
O=C(NCCCO)c1cc(N(CCBr)CCBr)c([N+](=O)[O-])cc1[N+](=O)[O-] | 83

Test system: WiDr
Experiment: Antitumor activity against human 100% WiDr NTRneo tumor cells injected in CD1 nude mouse assessed as growth delay at 1330 umol/kg, ip in DMSO
Format: functional
Conditions: not given
Outline: as §3

SMILES | Activity [days]
CS(=O)(=O)OCCN(CCI)c1cc(C(N)=O)c([N+](=O)[O-])cc1[N+](=O)[O-] | >82

Test system: WiDr
Experiment: Antitumor activity against human 100% WiDr NTRneo tumor cells injected in CD1 nude mouse assessed as growth delay at 562 umol/kg, ip in DMSO/PEG
Format: functional
Conditions: not given
Outline: as §3

SMILES | Activity [days]
O=C(NCCCO)c1cc(N(CCBr)CCBr)c([N+](=O)[O-])cc1[N+](=O)[O-] | >83
